Measured values as given in ChEMBL document CHEMBL3351899, “Novologues containing a benzamide side chain manifest anti-proliferative activity against two breast cancer cell lines” (Bioorg Med Chem Lett, 2014).
Calls of active or inactive are those of the source. The calls are words filed in the database; no cut-off is given here.

How the values were obtained:
[1] = Antiproliferative activity against human SKBR3 cells; assay type: functional, cell-based, SK-BR-3; conditions: for EC50: Homo sapiens, SK-BR-3
Outline: (§1)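 Cell-based antiproliferation assay in SKBr3 (ER-negative, HER2-overexpressing) and MCF-7 (ER-positive) breast cancer cells. Values are mean ± standard deviation from at least two separate experiments, each run in triplicate.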

MCF7 [2] = assay: Antiproliferative activity against human MCF7 cells; assay type: functional; outline: as §1
[3] = biological target: Heat shock protein HSP 90-beta (Homo sapiens) (UniProt P08238); assay: Inhibition of HSP90-mediated p-Akt degradation in human MCF7 cell lysate after 24 hrs by Western blot analysis; assay type: cell-based
Heat shock protein HSP 90-beta (Homo sapiens), sequence (P08238 whole entry): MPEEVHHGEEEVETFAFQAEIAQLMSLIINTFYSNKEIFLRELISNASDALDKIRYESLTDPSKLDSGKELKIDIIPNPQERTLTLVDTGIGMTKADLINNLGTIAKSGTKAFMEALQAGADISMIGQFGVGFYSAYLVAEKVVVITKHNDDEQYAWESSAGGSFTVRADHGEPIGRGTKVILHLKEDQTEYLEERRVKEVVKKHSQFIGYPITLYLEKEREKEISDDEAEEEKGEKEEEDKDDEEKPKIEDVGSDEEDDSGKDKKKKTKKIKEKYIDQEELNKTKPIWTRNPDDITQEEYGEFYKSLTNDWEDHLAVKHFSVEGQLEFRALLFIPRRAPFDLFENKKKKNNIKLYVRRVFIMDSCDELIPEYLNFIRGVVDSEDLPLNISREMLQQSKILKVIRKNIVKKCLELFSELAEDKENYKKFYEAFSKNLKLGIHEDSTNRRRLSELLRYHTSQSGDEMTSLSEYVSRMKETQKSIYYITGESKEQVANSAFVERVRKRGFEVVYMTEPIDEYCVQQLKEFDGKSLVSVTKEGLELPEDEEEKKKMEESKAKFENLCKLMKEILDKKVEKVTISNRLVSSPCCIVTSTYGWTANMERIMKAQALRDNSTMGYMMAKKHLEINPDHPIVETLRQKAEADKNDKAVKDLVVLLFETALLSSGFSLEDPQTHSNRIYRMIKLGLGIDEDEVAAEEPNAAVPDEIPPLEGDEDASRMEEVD
Outline: (§2)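 MCF7 cells grown to confluence, seeded at 0.4 x 10^6 cells/well, incubated 24 h, then treated 24 h with varying compound concentrations (0.25% DMSO final) or DMSO vehicle; geldanamycin 0.5 µM as positive control. Cells lysed with protease/phosphatase inhibitors and clarified at 14,000g, 15 min, 4 °C. 5 µg protein run on reducing 10% gels, PVDF transfer, immunoblot with HRP secondary and chemiluminescent detection; actin as loading control.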

MCF7 [4] = assay: Effect on HSP90 level in human MCF7 cell lysate at 1 to 25 uM after 24 hrs by Western blot analysis; assay type: functional, cell-based; outline: as §2
[5] = biological target: Heat shock protein HSP 90-beta (Homo sapiens) (UniProt P08238); assay: Inhibition of HSP90-mediated Her2 degradation in human MCF7 cell lysate after 24 hrs by Western blot analysis; assay type: cell-based; outline: as §2
[6] = biological target: Heat shock protein HSP 90-beta (Homo sapiens) (UniProt P08238); assay: Inhibition of HSP90-mediated Raf-1 degradation in human MCF7 cell lysate after 24 hrs by Western blot analysis; assay type: cell-based; outline: as §2

| SMILES | Activity (MCF7 [2]) | Activity [1] | also measured |
| --- | --- | --- | --- |
| CO[C@@H]1[C@@H](O)[C@@H](O)[C@H](Oc2ccc3cc(NC(C)=O)c(=O)oc3c2C)OC1(C)C |  |  | EC50 [1]: 10 nM |
| COc1cccc(-c2cc(C(=O)NCCc3ccc(OC4CCN(C)CC4)cc3-c3cccc(F)c3)ccc2OC)c1 | 3.19 µM | 2.82 µM |  |
| CO[C@@H]1[C@@H](O)[C@@H](O)[C@H](Oc2ccc(CCNC(=O)c3ccc(C(C)(C)C)cc3)c(-c3cccc(C(F)(F)F)c3)c2)OC1(C)C | 23.69 µM | 21.78 µM |  |
| CN1CCC(Oc2ccc(CCNC(=O)c3ccc(C(C)(C)C)cc3)c(-c3cccc(C(F)(F)F)c3)c2)CC1 | 1.48 µM | 1.16 µM |  |
| COc1cccc(-c2cc(C(=O)NCCc3ccc(OC4CCN(C)CC4)cc3-c3cccc(Cl)c3)ccc2OC)c1 | 6.87 µM | 5.63 µM |  |
| COc1cccc(-c2cc(C(=O)NCCc3ccc(OC4CCN(C)CC4)cc3-c3ccccc3)ccc2OC)c1 | 8.12 µM | 6.77 µM |  |
| COc1cccc(-c2cc(C(=O)NCCc3ccc(O[C@@H]4OC(C)(C)[C@H](OC)[C@@H](O)[C@H]4O)cc3-c3cccc(C(F)(F)F)c3)ccc2OC)c1 | 18.4 µM | 13.98 µM |  |
| COc1cccc(-c2cc(OC3CCN(C)CC3)ccc2CCNC(=O)c2ccc(OC)c(-c3cccc(OC)c3)c2)c1 | 12.36 µM | 11.54 µM |  |
| CO[C@@H]1[C@@H](O)[C@@H](O)[C@H](Oc2ccc(CCNC(=O)c3ccc(Cl)cc3)c(-c3cccc(C(F)(F)F)c3)c2)OC1(C)C | 11.69 µM | 14.48 µM |  |
| CN1CCC(Oc2ccc(CCNC(=O)c3ccc(Cl)cc3)c(-c3cccc(C(F)(F)F)c3)c2)CC1 | 2.11 µM | 1.87 µM |  |
| CO[C@@H]1[C@@H](O)[C@@H](O)[C@H](Oc2ccc(CCNC(C)=O)c(-c3cccc(C(F)(F)F)c3)c2)OC1(C)C | >500 µM |  | EC50 [1]: > 500000 nM |
| COc1cccc(-c2cc(C(=O)NCCc3ccc(OC4CCN(C)CC4)cc3-c3cccc(C(F)(F)F)c3)ccc2OC)c1 | 1.62 µM | 1.52 µM | inhibition [3]: Dose-dependent effect; Activity (MCF7 [4]): Active; inhibition [5]: Dose-dependent effect; inhibition [6]: Dose-dependent effect |
| COc1ccc(C(=O)NCCc2ccc(O[C@@H]3OC(C)(C)[C@H](OC)[C@@H](O)[C@H]3O)cc2-c2cccc(C(F)(F)F)c2)cc1 | 12.1 µM | 14.02 µM |  |
| CO[C@@H]1[C@@H](O)[C@@H](O)[C@H](Oc2ccc(CCNC(=O)c3ccccc3)c(-c3cccc(C(F)(F)F)c3)c2)OC1(C)C | 44.44 µM | 41.9 µM |  |
| COc1ccc(C(=O)NCCc2ccc(OC3CCN(C)CC3)cc2-c2cccc(C(F)(F)F)c2)cc1 | 4.82 µM | 2.71 µM |  |
| CN1CCC(Oc2ccc(CCNC(=O)c3ccccc3)c(-c3cccc(C(F)(F)F)c3)c2)CC1 | 15.07 µM | 13.22 µM |  |
